Reference: ChEMBL document CHEMBL1121659 (J Med Chem, 1981)

Tests used:
[1] = Compound at the dose 10 mg/kg administered intraperitoneally was evaluated for the excretion rate in rats in 7 days through urine; assay type: ADME, organism-based; design: dose 10 mg/kg, route intraperitoneal; settings: rat, ip, read-out: Excretion
Method in brief: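 Male Wistar rats (150–330 g) in individual metabolic cages received [14C] compound 10 mg/kg ip in propylene glycol (5 mL/kg), n=4. Urine and feces were collected for 7 days. Urine was diluted with EtOH and counted directly. Fecal EtOH homogenates were dried, combusted and counted as trapped 14CO2.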

Rattus norvegicus = experiment: excretion rate in rats after the dose of 5 mg/kg intravenously, at the dose 4 hour Rate of biliary excretion; 0.06-0.15%/h; assay type: ADME, organism-based, Bile; design: dose 5 mg/kg, route intravenous; settings: in vivo, iv
[2] = Compound was evaluated for the Brain levels at 24 h in the Swiss webster mouse when administered at the […]; assay type: ADME, organism-based; settings: read-out: Plasma level
Method in brief: (§1)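 Swiss Webster mice (20–30 g) received [14C] compound 10 mg/kg ip. Four animals were killed at each of 12, 18, 24, 36, 48 and 72 h. Radioactivity was measured in plasma and brain, and the plasma elimination half-life was derived from these levels.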

[3] = Compound was evaluated for the average plasma levels at 24 hours, after administration of intraperitoneal route; assay type: ADME; settings: ip, read-out: Plasma level
Method in brief: (§2)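 Male Wistar rats were given [14C] compound 5 mg/kg ip in propylene glycol (2 mL/kg). Blood was taken by cardiac puncture under ether at 1, 2, 3, 5 and 7 days, six rats per time point. Plasma 14C was counted to give the β-phase elimination half-life and plasma levels.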

[4] = Compound was evaluated for the average plasma levels at 24 hours, after administration of intravenous route; assay type: ADME; settings: read-out: Plasma level
Method in brief: (§3)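 Male Wistar rats under pentobarbital (25 mg/kg ip) received [14C] compound 5 mg/kg iv in propylene glycol–0.1 N NaOH (1:1). Dosing was by jugular infusion, or by tail vein for later time points.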

[5] = Compound was evaluated for the plasma level at 18 hr in the Swiss webster mouse when administered at the […]; assay type: ADME; settings: read-out: Plasma level; method in brief: as §1
[6] = Compound was evaluated for the biological half life in rats after a dose of 5 mg/kg given intraperitoneal route; assay type: ADME, organism-based; design: dose 5 mg/kg, route intraperitoneal; settings: rat, in vivo, ip; method in brief: as §2
[7] = Compound was evaluated for the biological half life in rats after a dose of 5 mg/kg given intravenous route; assay type: ADME, organism-based; design: dose 5 mg/kg, route intravenous; settings: rat, in vivo; method in brief: as §3
[8] = Compound was evaluated for the plasma biological half life in the Swiss webster mouse when administered at the […]; assay type: ADME, organism-based; method in brief: as §1
[9] = Compound was evaluated for the toxicity in mouse on 7 th day when administered through intraperitoneal route; assay type: organism-based; settings: in vivo, ip
Method in brief: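 Male Swiss Webster mice (20–40 g) dosed in propylene glycol (10–20 mL/kg), ip at 10, 20, 50, 100 and 200 mg/kg or po at 100 and 200 mg/kg. Ten mice per dose level, observed for toxicity for 1 week. LD50 taken at 7 days.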

Mus musculus [10] = experiment: Time to first twitch in intravenous pentylenetetrazole test in mice at 100 mg/kg for 30 h time of test; assay type: functional
Method in brief: (§4)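 Carworth Farm No. 1 mice (average 20 g) were dosed ip. At set times afterwards, 0.5% pentylenetetrazol in heparinized saline was infused into the tail vein at 0.34 mL/min. Time to first twitch was recorded in individual mice, with observation to 240 s.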

Mus musculus [11] = experiment: Time to first twitch in intravenous pentylenetetrazole test in mice at 100 mg/kg for 48 hr time of test; assay type: functional; method in brief: as §4
Mus musculus [12] = experiment: Time to first twitch in intravenous pentylenetetrazole test in mice at 100 mg/kg for 72 hr time of test; assay type: functional; method in brief: as §4
Mus musculus [13] = experiment: Time to first twitch in intravenous pentylenetetrazole test in mice at 100 mg/kg for 96 hr time of test; assay type: functional; method in brief: as §4
Mus musculus [14] = experiment: Time to first twitch in intravenous pentylenetetrazole test in mice at 1000 mg/kg for 24 hr time of test; assay type: functional; method in brief: as §4
Mus musculus [15] = experiment: Time to first twitch in intravenous pentylenetetrazole test in mice at 150 mg/kg for 30 hr time of test; assay type: functional; method in brief: as §4
Mus musculus [16] = experiment: Time to first twitch in intravenous pentylenetetrazole test in mice at 150 mg/kg for 48 hr time of test; assay type: functional; method in brief: as §4
Mus musculus [17] = experiment: Time to first twitch in intravenous pentylenetetrazole test in mice at 150 mg/kg for 72 h time of test; assay type: functional; method in brief: as §4
Mus musculus [18] = experiment: Compound was evaluated for the neurotoxicity after intraperitoneal administration at 24 hours; assay type: organism-based; settings: in vivo, ip
Method in brief: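 Rotarod ataxia test in Carworth Farm No. 1 mice, run by the ADD program. Dosed ip in aqueous 30% PEG 400. Neurological deficit scored at 24 and 48 h after doses up to 1000 mg/kg.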

Mus musculus [19] = experiment: Time to first twitch in intravenous pentylenetetrazole test in mice at 150 mg/kg for 96 hr time of test; assay type: functional; method in brief: as §4
Mus musculus [20] = experiment: Time to first twitch in intravenous pentylenetetrazole test in mice at 200 mg/kg for 48 hr time of test; assay type: functional; method in brief: as §4
Mus musculus [21] = experiment: Time to first twitch in intravenous pentylenetetrazole test in mice at 200 mg/kg for 72 hr time of test; assay type: functional; method in brief: as §4
Mus musculus [22] = experiment: Time to first twitch in intravenous pentylenetetrazole test in mice at 200 mg/kg for 96 hr time of test; assay type: functional; method in brief: as §4
Mus musculus [23] = experiment: Time to first twitch in intravenous pentylenetetrazole test in mice at 300 mg/kg for 30 hr time of test; assay type: functional; method in brief: as §4
Mus musculus [24] = experiment: Time to first twitch in intravenous pentylenetetrazole test in mice at 300 mg/kg for 48 hr time of test; assay type: functional; method in brief: as §4
Mus musculus [25] = experiment: Time to first twitch in intravenous pentylenetetrazole test in mice at 300 mg/kg for 72 h time of test; assay type: functional; method in brief: as §4
Mus musculus [26] = experiment: Time to first twitch in intravenous pentylenetetrazole test in mice at 500 mg/kg for 24 hr time of test; assay type: functional
Method in brief: (§5)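 Carworth Farm no. 1 mice (av wt 20 g) given the compound ip; at the designated time afterwards, 0.5% pentylenetetrazol in heparinized saline was infused into the tail vein at 0.34 mL/min. Time to first twitch (minimal excitation) was recorded for individual mice, observed up to 240 s.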

Mus musculus [27] = experiment: Time to first twitch in intravenous pentylenetetrazole test in mice at 500 mg/kg for 48 hr time of test; assay type: functional; method in brief: as §5
[28] = Compound was evaluated for the tissue levels after 1 hour of administration of 5 mg/kg through intravenous route, the given data is tissue/plasma ratios Muscle; assay type: ADME, organism-based; design: dose 5 mg/kg, route intravenous
Method in brief: (§6)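 Anesthetized male Wistar rats received [14C] compound 5 mg/kg by slow jugular infusion in propylene glycol–0.1 N NaOH (1:1). Tissues were taken at 1 h, four per group, rinsed, blotted and weighed. Fat, muscle and red cells were combusted directly, other organs after EtOH homogenization. Tissue/plasma 14C ratios were computed.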

[29] = Compound was evaluated for the tissue levels after 1 hour of administration of 5 mg/kg through intravenous route, the given data is tissue/plasma ratios brain; assay type: ADME, organism-based; design: dose 5 mg/kg, route intravenous; method in brief: as §6
[30] = Compound was evaluated for the tissue levels after 1 hour of administration of 5 mg/kg through intravenous route, the given data is tissue/plasma ratios gastrointestinal tract; assay type: ADME, organism-based; design: dose 5 mg/kg, route intravenous; method in brief: as §6
[31] = Compound was evaluated for the tissue levels after 1 hour of administration of 5 mg/kg through intravenous route, the given data is tissue/plasma ratios kidneys; assay type: ADME, organism-based, Kidney; design: dose 5 mg/kg, route intravenous; method in brief: as §6
[32] = Compound was evaluated for the tissue levels after 1 hour of administration of 5 mg/kg through intravenous route, the given data is tissue/plasma ratios liver; assay type: ADME, organism-based; design: dose 5 mg/kg, route intravenous; method in brief: as §6
[33] = Compound was evaluated for the tissue levels after 1 hour of administration of 5 mg/kg through intravenous route, the given data is tissue/plasma ratios lungs; assay type: ADME, organism-based; design: dose 5 mg/kg, route intravenous; method in brief: as §6

With `O=C1NC(=O)C(c2ccc(C(F)(F)F)cc2)(c2ccc(C(F)(F)F)cc2)N1` the dose excreted at 168 h [1] was 0.3%, the Excretion rate (Rattus norvegicus) was 0.15 and the concentration at 24 h [2] was 3500 ng/mL. For the same compound, the concentration at 24 h [3] was 11000 ng/mL, the concentration at 24 h [4] was 9400 ng/mL and the concentration at 18 h [5] was 27000 ng/mL. It also gave a half-life [6] of 71.7 h, a half-life [7] of 66.7 h and a half-life [8] of 115 h. The LD50 at 7 days [9] was 40 mg/kg, the Time (Mus musculus [10]) was 23.1 s and the Time (Mus musculus [11]) was 24.3 s. For the same compound, the Time (Mus musculus [12]) was 27.1 s, the Time (Mus musculus [13]) was 27.5 s and the Time (Mus musculus [14]) was 25.5 s. The Time (Mus musculus [15]) was 28.6 s, the Time (Mus musculus [16]) was 26.7 s and the Time (Mus musculus [17]) was 24.1 s. For the same compound, the Toxic dose (Mus musculus [18]) was 750 mg/kg, the Time (Mus musculus [19]) was 23.4 s and the Time (Mus musculus [20]) was 24.5 s. The Time (Mus musculus [21]) was 23.6 s, the Time (Mus musculus [22]) was 34.5 s and the Time (Mus musculus [23]) was 22 s. For the same compound, the Time (Mus musculus [24]) was 32.4 s, the Time (Mus musculus [25]) was 24.9 s and the Time (Mus musculus [26]) was 27.3 s. For the same compound, the Time (Mus musculus [27]) was 28.7 s, the Kp at 1 h [28] was 0.41 and the Kp at 1 h [29] was 0.14. It also gave a Kp at 1 h [30] of 0.48, a Kp at 1 h [31] of 0.61 and a Kp at 1 h [32] of 0.96. It also gave a Kp at 1 h [33] of 0.62.
